Laboratory results published in ChEMBL document CHEMBL4014335, “Activation of Phenyl 4-(2-Oxo-3-alkylimidazolidin-1-yl)benzenesulfonates Prodrugs by CYP1A1 as New Antimitotics Targeting Breast Cancer Cells” (J Med Chem, 2017).
Blank lines part the entries; values can stand above or below the molecule they belong to. The source made the active and inactive calls. No cut-off for these calls is given here.

Key:
MCF7 [1] = experiment: Cell cycle arrest in human MCF7 cells assessed as accumulation at subG1 phase at 8 nM after 24 hrs by DAPI-staining based FACS analysis (reference value: 1.4%); format: functional
MDA-MB-468 [2] = experiment: Cell cycle arrest in human MDA-MB-468 cells assessed as accumulation at G2/M phase at 8 nM after 24 hrs by DAPI-staining based FACS analysis (reference value: 19.5%); format: functional
MDA-MB-468 [3] = experiment: Cell cycle arrest in human MDA-MB-468 cells assessed as accumulation at G0/G1 phase at 8 nM after 24 hrs by DAPI-staining based FACS analysis (reference value: 63.3%); format: functional
MCF7 [4] = experiment: Cell cycle arrest in human MCF7 cells assessed as accumulation at G0/G1 phase at 8 nM after 24 hrs by DAPI-staining based FACS analysis (reference value: 65.5%); format: functional
MDA-MB-231 [5] = experiment: Cell cycle arrest in human MDA-MB-231 cells assessed as accumulation at subG1 phase at 8 nM after 24 hrs by DAPI-staining based FACS analysis (reference value: 4.1%); format: functional
Homo sapiens [6] = species on record: Homo sapiens; experiment: Destabilization of microtubule network in human MCF7 cells at 8 nM after 24 hrs by fluorescence microscopic analysis; format: cell-based
Homo sapiens [7] = species on record: Homo sapiens; experiment: Destabilization of microtubule network in human MDA-MB-231 cells at 8 nM after 24 hrs by fluorescence microscopic analysis; format: cell-based
MDA-MB-468 [8] = experiment: Cell cycle arrest in human MDA-MB-468 cells assessed as accumulation at S phase at 50 nM after 24 hrs by DAPI-staining based FACS analysis (reference value: 17%); format: functional
MDA-MB-468 [9] = experiment: Cell cycle arrest in human MDA-MB-468 cells assessed as accumulation at subG1 phase at 50 nM after 24 hrs by DAPI-staining based FACS analysis (reference value: 0.2%); format: functional
[10] = Selectivity ratio of IC50 for human HT-29 cells to IC50 for human MCF7 cells; format: functional
Procedure, shortened: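 Ratio is IC50 in reference line over IC50 in sensitive line. […] Cells in DMEM with 5% calf serum at 37 °C. At least two experiments, triplicate cultures; assay accepted when relative SD < 10%.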

Cytochrome P450 1A1 [11] = biological target: T1, Cytochrome P450 1A1 (Homo sapiens, UniProt P04798); experiment: Prodrug activation assessed as human supersomes CYP1A1-mediated 3,4,5-trimethoxyphenyl 4-(2-oxoimidazolidin-1-yl)benzenesulfonate formation after 4 hrs by HPLC-MS analysis; format: ADME; details: recombinant enzyme
T1 sequence (P04798 whole entry): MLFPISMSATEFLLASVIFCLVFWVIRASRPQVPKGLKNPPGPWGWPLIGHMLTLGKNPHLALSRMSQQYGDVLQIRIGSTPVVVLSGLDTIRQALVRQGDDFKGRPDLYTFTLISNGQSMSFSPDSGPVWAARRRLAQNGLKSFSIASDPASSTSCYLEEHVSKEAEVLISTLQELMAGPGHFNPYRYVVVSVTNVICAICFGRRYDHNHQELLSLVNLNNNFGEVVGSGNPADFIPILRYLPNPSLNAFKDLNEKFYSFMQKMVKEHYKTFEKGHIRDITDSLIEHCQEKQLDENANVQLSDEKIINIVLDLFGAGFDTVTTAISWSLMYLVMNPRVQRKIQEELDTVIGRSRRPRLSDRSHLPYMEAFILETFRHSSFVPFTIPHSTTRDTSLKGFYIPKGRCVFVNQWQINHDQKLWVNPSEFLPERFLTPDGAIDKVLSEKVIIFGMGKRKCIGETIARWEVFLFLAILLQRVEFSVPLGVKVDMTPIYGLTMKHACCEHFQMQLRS

Cytochrome P450 1A1 [12] = biological target: T1, Cytochrome P450 1A1; experiment: Prodrug activation assessed as time required for human supersomes CYP1A1-mediated 3,4,5-trimethoxyphenyl 4-(2-oxoimidazolidin-1-yl)benzenesulfonate formation after 4 hrs by HPLC-MS analysis; format: ADME; details: recombinant enzyme
MCF7 [13] = experiment: Cell cycle arrest in human MCF7 cells assessed as accumulation at G0/G1 phase at 50 nM after 24 hrs by DAPI-staining based FACS analysis (reference value: 65.5%); format: functional
MCF7 [14] = experiment: Cell cycle arrest in human MCF7 cells assessed as accumulation at G2/M phase at 50 nM after 24 hrs by DAPI-staining based FACS analysis (reference value: 22.3%); format: functional
MDA-MB-231 [15] = experiment: Cell cycle arrest in human MDA-MB-231 cells assessed as accumulation at subG1 phase at 50 nM after 24 hrs by DAPI-staining based FACS analysis (reference value: 4.1%); format: functional
MDA-MB-231 [16] = experiment: Cell cycle arrest in human MDA-MB-231 cells assessed as accumulation at S phase at 50 nM after 24 hrs by DAPI-staining based FACS analysis (reference value: 9.7%); format: functional
Homo sapiens [17] = species on record: Homo sapiens; experiment: Destabilization of microtubule network in human MDA-MB-468 cells at 50 nM after 24 hrs by fluorescence microscopic analysis; format: cell-based
Homo sapiens [18] = species on record: Homo sapiens; experiment: Destabilization of microtubule network in human MCF7 cells at 50 nM after 24 hrs by fluorescence microscopic analysis; format: cell-based
Homo sapiens [19] = species on record: Homo sapiens; experiment: Destabilization of microtubule network in human MDA-MB-231 cells at 50 nM after 24 hrs by fluorescence microscopic analysis; format: cell-based
MDA-MB-468 [20] = experiment: Cytotoxicity against human MDA-MB-468 cells after 72 hrs in presence of CYP1A1 inhibitor tacrine by SRB assay; format: functional, cell-based
Procedure, shortened: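 MDA-MB-468 cells (5.0 x 10^3/well) seeded and incubated 24 h. Drug freshly dissolved in DMSO, given at 0.75 to 1.0 x 10^5 nM, together with subtoxic CYP inhibitor, for 72 h. Cells fixed with cold 10% TCA and stained with 0.1% sulforhodamine B. Bound dye taken up in 10 mM Tris, absorbance read at 530-565 nm. At least two experiments, triplicate cultures.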

Cytochrome P450 1A2 = biological target: T2, Cytochrome P450 1A2 (Homo sapiens, UniProt P05177); experiment: Prodrug activation assessed as human supersomes CYP1A2-mediated 3,4,5-trimethoxyphenyl 4-(2-oxoimidazolidin-1-yl)benzenesulfonate formation after 4 hrs by HPLC-MS analysis; format: ADME; details: recombinant enzyme
T2 sequence (P05177 whole entry): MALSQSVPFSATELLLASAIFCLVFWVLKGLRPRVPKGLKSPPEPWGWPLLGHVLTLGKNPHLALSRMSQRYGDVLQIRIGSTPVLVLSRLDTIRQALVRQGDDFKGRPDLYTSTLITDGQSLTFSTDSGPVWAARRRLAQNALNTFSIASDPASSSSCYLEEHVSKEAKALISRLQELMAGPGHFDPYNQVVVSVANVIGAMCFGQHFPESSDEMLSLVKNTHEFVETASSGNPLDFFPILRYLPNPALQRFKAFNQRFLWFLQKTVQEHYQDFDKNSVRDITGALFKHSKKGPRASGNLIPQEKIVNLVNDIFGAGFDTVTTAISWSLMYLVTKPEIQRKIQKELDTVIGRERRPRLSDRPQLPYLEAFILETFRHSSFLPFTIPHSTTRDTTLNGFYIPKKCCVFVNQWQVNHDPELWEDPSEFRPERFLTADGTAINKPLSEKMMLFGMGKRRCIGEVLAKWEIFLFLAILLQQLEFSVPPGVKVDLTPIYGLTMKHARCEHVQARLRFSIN

[21] = Stability in human liver microsomes assessed as compound remaining after 60 mins by HPLC-MS analysis

SMILES: COc1cc(OS(=O)(=O)c2ccc(N3CCNC3=O)cc2)cc(OC)c1OC
Activity (MCF7 [1]): 35.6%
Activity (MDA-MB-468 [2]): 74.4%
Activity (MDA-MB-468 [3]): 10.6%
Activity (MCF7 [4]): 9.6%
Activity (MDA-MB-231 [5]): 6.9%
Activity (Homo sapiens [6]): Active
Activity (Homo sapiens [7]): inactive

Drug metabolism (Cytochrome P450 1A1 [11]): Metabolite_Detected
Time (Cytochrome P450 1A1 [12]): 30 min
Drug metabolism (Cytochrome P450 1A2): Metabolite_Notdetected
remaining at 1 h [21]: 25%
SMILES: CCCCN1CCN(c2ccc(S(=O)(=O)Oc3cc(OC)c(OC)c(OC)c3)cc2)C1=O
Activity (MDA-MB-468 [8]): 15%
Activity (MDA-MB-468 [9]): 1.3%
Ratio IC50 [10]: 360
Activity (MCF7 [13]): 3.7%
Activity (MCF7 [14]): 90.2%
Activity (MDA-MB-231 [15]): 2.1%
Activity (MDA-MB-231 [16]): 9.2%
Activity (Homo sapiens [17]): Active
Activity (Homo sapiens [18]): Active
Activity (Homo sapiens [19]): inactive
Activity (MDA-MB-468 [20]): inactive
